This is an account of results in ChEMBL document CHEMBL1128461, “Synthesis, X-ray crystallography, and pharmacokinetics of novel azomethine prodrugs of (R)-alpha-methylhistamine: highly potent and selective histamine H3 receptor agonists” (J Med Chem, 1995).

The nature of data set [1]: Conversion rate by hydrolysis of compound in plasma after 4 hr at a pH of 7.4. The format is ADME, cell-free. The settings on record: pH 7.4, read-out: Conversion rate.
A short description of data set [2]: Conversion rate by hydrolysis of compound in plasma after 6 hr. The data set is classed as ADME, cell-free. The settings on record: read-out: Conversion rate. The essentials: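 Male Swiss mice (20–25 g) were given 24 μmol/kg prodrug orally in 1% methyl cellulose and decapitated at 0.5, 1, 3 or 6 h. Plasma HClO4 extracts were assayed by RIA for free 1, with total 1 measured after heating at 95 °C for 30 min. Value is AUCplasma(1)/[AUCplasma(1)+AUCplasma(prodrug)].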

A short description of data set [3]: Concentration of compound in Central nervous system; Not detectable. The format is ADME, tissue-based.
Data set [4] is described as follows: Conversion rate by hydrolysis of compound […] after 2 hr at a pH of 1.0. The format is ADME, cell-free. The following applies: pH 1; read-out: Conversion rate. The essentials: (§1)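 Prodrug from a 10 mM DMSO stock, diluted to 4 μM final in 0.4 N HClO4 and held at room temperature. Aliquots were taken at intervals. Free 1 was measured by RIA: p-benzoquinone derivatization for 30 min, then rabbit antiserum and 125I tracer. Hydrolysis % is the measured 1 as a percent of the level for complete hydrolysis.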

Data set [5] in a line: Plasma concentration (AUC) was determined; Not detectable. The format is ADME, cell-free.
Data set [6] in a line: Conversion rate by hydrolysis of compound in plasma after 6 h; Not detectable. The format is ADME, cell-free.
Data set [7] in a line: Conversion rate by hydrolysis of compound […] after 2 hr at a pH of 1.0; Not detectable. The format is ADME, cell-free. The following applies: pH 1, 2 h. An outline of the steps: as §1
Data set [8] can be described thus: Conversion rate by hydrolysis of compound in plasma after 4 hr at a pH of 7.4; Not detectable. The data set is classed as ADME, cell-free. The following applies: pH 7.4, 4 h.

For `C[C@H](Cc1c[nH]cn1)/N=C(\c1ccccc1)c1cc(Cl)ccc1O`, the metabolised at 4 h in data set [1] worked out at 23.2%. In addition, the metabolised at 6 h in data set [2] was 33%. Also, in data set [3], the “concentration in CNS” value was “Not detectable”. In addition, the metabolised at 2 h in data set [4] came to 46.9%.

For the molecule `C[C@H](Cc1c[nH]cn1)/N=C(\c1ccc(Cl)cc1)c1cc(Cl)ccc1O`, the metabolised at 4 h in data set [1] was 16.2%. Also, the metabolised at 6 h in data set [2] worked out at 58%. Also, the metabolised at 2 h in data set [4] was 62.7%.

`COc1ccc(/C(=N/[C@H](C)Cc2c[nH]cn2)c2ccccc2)c(O)c1`: the AUC result in data set [5] was “Not detectable”. Besides, in data set [1], the metabolised at 4 h worked out at 6%. Also, the “concentration in CNS” value in data set [3] is listed as “Not detectable”. The metabolised at 2 h in data set [4] was determined as 3%.

As to `C[C@H](Cc1c[nH]cn1)/N=C(\c1ccc(F)cc1)c1cc(F)ccc1O`, the metabolised at 4 h in data set [1] stood at 33.8%. Besides, in data set [2], the metabolised at 6 h stood at 45%. Moreover, the metabolised at 2 h in data set [4] was 63.8%.

On to `C[C@H](Cc1c[nH]cn1)/N=C(\c1ccccc1)c1cc(Br)ccc1O`, for which the metabolised at 4 h in data set [1] was determined as 16.6%. For the same molecule, in data set [2], the metabolised at 6 h turned out to be 31%. Moreover, the metabolised at 2 h in data set [4] was 34.6%.

`C[C@H](Cc1c[nH]cn1)/N=C(\c1ccc(F)cc1)c1ccccc1O`: in data set [2], the metabolised at 6 h is 26%. For the same molecule, in data set [4], the metabolised at 2 h stood at 20.1%.

For the molecule `C[C@H](Cc1c[nH]cn1)/N=C(/c1cc(F)ccc1O)c1cccc2ccccc12`, the metabolised at 4 h in data set [1] turned out to be 1.3%. The metabolised at 6 h in data set [2] turned out to be 11%. For the same molecule, the “concentration in CNS” value in data set [3] is “Not detectable”. The metabolised at 2 h in data set [4] is 0.2%.

As to `C[C@@H]1Cc2[nH]cnc2C(c2ccccc2O)N1` (some centres undefined), the AUC result in data set [5] is recorded as “Not detectable”. Moreover, the Conversion rate entry in data set [6] is reported as “Not detectable”. Further, in data set [3], the “concentration in CNS” value was “Not detectable”. Further, in data set [4], the metabolised at 2 h worked out at 0.2%.

In the case of `C[C@H](Cc1c[nH]cn1)/N=C(\c1ccc(F)cc1)c1cc(Cl)ccc1O`, in data set [1], the metabolised at 4 h worked out at 26%. Further, the metabolised at 6 h in data set [2] was found to be 40%. Also, in data set [4], the metabolised at 2 h was 67.1%.

Take `C[C@H](Cc1c[nH]cn1)/N=C(\c1ccccc1)c1cc(F)cc(Cl)c1O`: the metabolised at 4 h in data set [1] is 19.6%. Besides, the metabolised at 6 h in data set [2] worked out at 28%. For the same molecule, in data set [4], the metabolised at 2 h amounted to 79.3%.

`C[C@H](Cc1c[nH]cn1)/N=C(\c1ccc(Cl)cc1)c1cc(F)ccc1O`: the metabolised at 4 h in data set [1] was 15.2%. The metabolised at 6 h in data set [2] came to 42%. In data set [4], the metabolised at 2 h is 62%.

With `C[C@H](Cc1c[nH]cn1)/N=C(\c1ccccc1)c1cc(F)ccc1O`, the metabolised at 4 h in data set [1] was 15.4%. The metabolised at 6 h in data set [2] came out at 24%. The metabolised at 2 h in data set [4] was 30%.

On to `Cc1cc(O)c(/C(=N/[C@H](C)Cc2c[nH]cn2)c2ccccc2)cc1Cl`, for which the metabolised at 4 h in data set [1] turned out to be 2.8%. Further, in data set [2], the metabolised at 6 h turned out to be 41%. Moreover, the “concentration in CNS” value in data set [3] is reported as “Not detectable”. The metabolised at 2 h in data set [4] amounted to 5.6%.

As to `C[C@H](Cc1c[nH]cn1)/N=C(\c1ccc(Cl)cc1)c1ccccc1O`, the metabolised at 6 h in data set [2] worked out at 28%. The metabolised at 2 h in data set [4] worked out at 18.3%.

Regarding `Cc1ccc(O)c(/C(=N/[C@H](C)Cc2c[nH]cn2)c2ccccc2)c1`, in data set [2], the metabolised at 6 h was 29%. For the same molecule, the “concentration in CNS” value in data set [3] is “Not detectable”. In data set [4], the metabolised at 2 h was determined as 11.9%.

For the molecule `C[C@H](Cc1c[nH]cn1)N=C(c1ccccc1O)c1ccccc1O`, the Conversion rate result in data set [7] and in data set [8] was “Not detectable” each time. The “concentration in CNS” value in data set [3] is listed as “Not detectable”.

Regarding `C[C@H](Cc1c[nH]cn1)/N=C(\c1ccccc1)c1ccccc1O`, the metabolised at 6 h in data set [2] was 14%. Further, the “concentration in CNS” value in data set [3] was “Not detectable”. Also, the metabolised at 2 h in data set [4] came out at 14.1%.
